Sampled rows, rich in hits. Any-hit rate of the full collection: about 3.3%.
SIAE primary – human SIAE inhibitors, primary screen, biochemical, fluorescence polarization, FP-Rh probe, 1536-well HTS; Sialate O-acetylesterase (Homo sapiens), Q9HAT2; inhibition, % at 9.66 µM; SIAE FP-Rh probe binding; hit rate 0.69% among 370,000;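 active = inhibition above a cutoff: mean of compounds within the control limits plus 3 SD of those, cut at about 17% in these data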;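 note: 0% = plate median of compound wells and 100% = probe without SIAE protein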
LEDGF integ inh – blockers of LEDGF/p75-dependent integrase strand transfer – biochemical, TR-FRET, high throughput, primary screen. TR-FRET IN-LEDGF/p75 DNA integration, Eu/Cy5. AID 743269, 2014. hit rate 0.64% among 370,000. inhibition, % at 3.7 µM. HIV-1 integrase (with human LEDGF/p75);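 active = inhibition above the screen-wide mean plus 3 SD, cut at about 13% in these data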;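 note: signal is the Cy5 over europium emission ratio at 671 and 618 nm; 0% = plate median of compound wells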
TDP2 inh – human TDP2 enzyme inhibitors, primary screen, biochemical, epi absorbance, recombinant enzyme. inhibition, % at 12.8 µM. hit rate 0.34% among 370,000. T5PNP hydrolysis, p-nitrophenol absorbance 415 nm. AID 720702, 2013;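 active = inhibition above the mean of all tested compounds plus 3 SD, set per campaign, cut at about 25% in these data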;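 note: 0% = DMSO with enzyme and 100% = buffer with substrate but no TDP2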
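System: recombinant human TDP2 / Amount: 120 nM TDP2 per well / Also added: 5 mM T5PNP chromogenic substrate / Doses: 12.8 µM single point, 1% DMSO / Incubation: 2 h at 37 °C / Detection: p-Nitrophenol epi absorbance / Evaluation: % inhibition relative to enzyme-containing and enzyme-free wells / Repeats: singlicate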
UHRF1 binding – UHRF1 methylated DNA binding inhibitors, primary screen, counter-screen for MBD2 inhibitor project, biochemical, TR-FRET, human UHRF1, single concentration; E3 ubiquitin-protein ligase UHRF1 (Homo sapiens), Q96T88; UHRF1 binding to methylated oligo; inhibition, % at 4.4 µM; hit rate 0.75% among 370,000; AID 687016, 2013; in the data active = inhibition above about 21%;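 note: UHRF1 SRA domain binding a hemimethylated CpG hairpin DNA probe; 0% = median of test compound wells and 100% = reference inhibitor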
PRMT1 inh – PRMT1 methyltransferase inhibitors, primary screen, biochemical, fluorescence polarization. recombinant PRMT1, activity-based probe fluorescence polarization. inhibition, % at 2.79 µM. AID 652257, 2013. hit rate 1.3% among 370,000. Protein arginine N-methyltransferase 1 (Homo sapiens), Q99873;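 active = inhibition above about 21% made by adding two undisclosed values, limit read from the data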
MBD2 inh – inhibitors of MBD2 binding to methylated DNA, primary screen, biochemical, TR-FRET, DNA-binding domain, human; hit rate 0.31% among 370,000; inhibition, % at 4.4 µM; MBD2 binding to methylated oligonucleotide; Methyl-CpG-binding domain protein 2 (Homo sapiens), Q9UBB5; AID 686964, 2013; in the data active = inhibition above about 13%
Target sequence (Q9UBB5 whole entry, looked up, the tested form may be a part): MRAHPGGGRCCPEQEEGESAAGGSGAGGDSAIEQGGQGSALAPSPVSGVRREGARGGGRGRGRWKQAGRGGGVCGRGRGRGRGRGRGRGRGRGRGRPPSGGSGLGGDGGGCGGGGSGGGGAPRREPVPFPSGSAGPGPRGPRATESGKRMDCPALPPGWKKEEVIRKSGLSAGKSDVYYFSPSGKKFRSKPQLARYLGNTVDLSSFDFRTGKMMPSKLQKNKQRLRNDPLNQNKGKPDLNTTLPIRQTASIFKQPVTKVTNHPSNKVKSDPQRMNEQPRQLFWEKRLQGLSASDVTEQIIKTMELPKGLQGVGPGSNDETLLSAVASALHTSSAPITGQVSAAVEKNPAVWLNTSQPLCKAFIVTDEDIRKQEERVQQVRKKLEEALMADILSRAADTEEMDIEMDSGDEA
PRMT1 inh conf – PRMT1 methyltransferase inhibitors, confirmation, biochemical, fluorescence polarization, triplicate; shares compounds with PRMT1 inh; recombinant His-PRMT1, activity-based probe fluorescence polarization; inhibition, % at 2.79 µM; hit rate 42% among 3,300;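 active = mean inhibition across replicates above the hit cutoff derived for the earlier primary screen, cut at about 22% in these data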
Numbers without * were called inactive.

`COC(=O)COc1ccc2c(c1)O/C(=C\c1ccco1)C2=O` gave SIAE primary 1, LEDGF integ inh 7, TDP2 inh -3, UHRF1 binding 6, PRMT1 inh 31*, MBD2 inh -5 and PRMT1 inh conf 1.
For Cc1ccc(-c2csc3n[nH]c(=S)n23)cc1 the results were SIAE primary 17, LEDGF integ inh -5, TDP2 inh -5, UHRF1 binding 1, PRMT1 inh 61*, MBD2 inh 3 and PRMT1 inh conf 7.
COc1ccc2c(Cl)c(C(=O)NN)sc2c1 was read as SIAE primary -3, LEDGF integ inh 6, TDP2 inh -11, UHRF1 binding -2, PRMT1 inh -1 and MBD2 inh -1.
`Cc1ccc(C(=O)/C=C\C(=O)c2ccc(C)cc2)cc1` gave SIAE primary 0, LEDGF integ inh 2, TDP2 inh -2, UHRF1 binding 2, PRMT1 inh 40*, MBD2 inh 3 and PRMT1 inh conf 57*.
For Oc1ccccc1N=Cc1sc2ccccc2c1Cl the results were SIAE primary 12, LEDGF integ inh 6, TDP2 inh 10, UHRF1 binding -22, PRMT1 inh 6 and MBD2 inh -24.
Screening Cc1ccc(C(=O)NN2C(=O)C3C4C=CC(C4)[C@@H]3C2=O)cc1 (stereo not given in full) returned SIAE primary -4, LEDGF integ inh 0, TDP2 inh -1, UHRF1 binding 1, PRMT1 inh 5 and MBD2 inh -5.
For COc1cc(/C=C2/C(C)=C(C#N)c3nc(N)c(C#N)c(C)c32)ccc1OCC(=O)O the results were SIAE primary 3, LEDGF integ inh 3, TDP2 inh 1, UHRF1 binding -1, PRMT1 inh 27*, MBD2 inh -9 and PRMT1 inh conf 9.
Screening CCOc1ccc(N2C(=O)CC(NC3CCN(C(=O)c4cccs4)CC3)C2=O)cc1 (stereo not given) returned SIAE primary -1, LEDGF integ inh -2, TDP2 inh -12, UHRF1 binding 3, PRMT1 inh 89*, MBD2 inh 10 and PRMT1 inh conf -3.
`Cn1c(=O)oc2cc(S(=O)(=O)N3CCN(CCO)CC3)ccc21` gave SIAE primary 9, LEDGF integ inh 0, TDP2 inh -1, UHRF1 binding -1, PRMT1 inh 0 and MBD2 inh 2.
Cc1ccc(/C=C/C(=O)N2CC(C)CC(C)C2)o1 (stereo not given) was read as SIAE primary -1, LEDGF integ inh -1, TDP2 inh -4, UHRF1 binding 3, PRMT1 inh 40*, MBD2 inh -2 and PRMT1 inh conf 19.
COc1nc(OC)nc(N2CCC(C(=O)N(C)Cc3ccccc3F)CC2)n1 was read as SIAE primary 1, LEDGF integ inh 6, TDP2 inh -6, UHRF1 binding 0, PRMT1 inh -1 and MBD2 inh -2.
For CCC(C)NS(=O)(=O)c1ccc(OCC(=O)NCc2ccco2)cc1 (stereo not given) the results were SIAE primary 2, LEDGF integ inh 2, TDP2 inh 11, UHRF1 binding 25*, PRMT1 inh 0 and MBD2 inh -1.
`COCC(=O)N(Cc1ccccc1)c1ccccc1C(=O)Nc1cc(OC)ccc1OC` gave SIAE primary -1, LEDGF integ inh -4, TDP2 inh -4, UHRF1 binding 3, PRMT1 inh 8 and MBD2 inh 1.
`NC(=O)SCC(=O)Nc1ccc(Cl)c(Cl)c1` gave SIAE primary -36, LEDGF integ inh 1, TDP2 inh 15, UHRF1 binding -5, PRMT1 inh 49*, MBD2 inh -6 and PRMT1 inh conf 94*.
CCOc1ccccc1NC(=O)CSc1ccc(-c2ccco2)nn1 was read as SIAE primary 6, LEDGF integ inh 1, TDP2 inh -4, UHRF1 binding -2, PRMT1 inh 25*, MBD2 inh -4 and PRMT1 inh conf 48*.
Screening CC1=C(C(=O)O)N2C(=O)C(NC(=O)c3nn(C)c(C)c3Cl)C2SC1 (stereo not given) returned SIAE primary -1, LEDGF integ inh 1, TDP2 inh -13, UHRF1 binding 2, PRMT1 inh 29*, MBD2 inh -3 and PRMT1 inh conf 38*.
COc1ccc(Cl)cc1C(=O)NCCN(C)C was read as SIAE primary -9, LEDGF integ inh 6, TDP2 inh -4, UHRF1 binding 4, PRMT1 inh -2 and MBD2 inh 4.
For O=C(N/N=C/c1cccnc1)c1cc(-c2cccs2)nc2ccccc12 the results were SIAE primary -8, LEDGF integ inh 1, TDP2 inh 4, UHRF1 binding 0, PRMT1 inh 2 and MBD2 inh 1.
`Cc1ccccc1NCC(=O)N/N=C/c1ccc[nH]1` gave SIAE primary 2, LEDGF integ inh -5, TDP2 inh -3, UHRF1 binding -1, PRMT1 inh 1 and MBD2 inh 3.
For CCOCC(=O)Nc1cc(S(=O)(=O)N2CCOCC2)ccc1N1CCCCC1 the results were SIAE primary 2, LEDGF integ inh 8, TDP2 inh -11, UHRF1 binding 1, PRMT1 inh 41*, MBD2 inh 4 and PRMT1 inh conf 7.
`O=C(COC(=O)CSc1ccc([N+](=O)[O-])cc1)NCCCc1ccccc1` gave SIAE primary 0, LEDGF integ inh 9, TDP2 inh -12, UHRF1 binding -2, PRMT1 inh 42*, MBD2 inh -4 and PRMT1 inh conf 4.

Compound activity (PubChem BioAssay)
